Screening data from PubChem.
TRPC4 inh: inhibitors of mouse TRPC4 channel, primary screen, Fluo4 calcium, HEK293 TRPC4beta/mu-opioid cells | DAMGO-evoked Fluo4 calcium flux; hits give low values | B-score at 10 µM | 300,000 tested, 0.39% active;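 active means B-score over 3 SD under the library average, no early fluorescence shift, positive overall ratio signal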
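Signal: kinetic Fluo4 fluorescence imaging of calcium influx. Material: stable TRPC4beta/mu-opioid receptor HEK293 cells. Probe or stimulus: DAMGO in two steps, submaximal then maximal.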
TRPC6 inhibitor: mouse TRPC6 channel inhibitors, primary screen, cell-based, HEK293, membrane potential dye; Short transient receptor potential channel 6 (Mus musculus), Q61143; ACh-evoked depolarization; hits give low values; B-score at 10 µM; 310,000 tested, 1.1% active;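 active means B-score under library mean minus 3 SD, initial fluorescence not abnormally high, positive integrated signal ratio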;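 further: B-score derived from integrated fluorescence ratio over the kinetic read; more negative B-score means stronger inhibition of depolarization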
Target sequence (Q61143 whole entry, looked up): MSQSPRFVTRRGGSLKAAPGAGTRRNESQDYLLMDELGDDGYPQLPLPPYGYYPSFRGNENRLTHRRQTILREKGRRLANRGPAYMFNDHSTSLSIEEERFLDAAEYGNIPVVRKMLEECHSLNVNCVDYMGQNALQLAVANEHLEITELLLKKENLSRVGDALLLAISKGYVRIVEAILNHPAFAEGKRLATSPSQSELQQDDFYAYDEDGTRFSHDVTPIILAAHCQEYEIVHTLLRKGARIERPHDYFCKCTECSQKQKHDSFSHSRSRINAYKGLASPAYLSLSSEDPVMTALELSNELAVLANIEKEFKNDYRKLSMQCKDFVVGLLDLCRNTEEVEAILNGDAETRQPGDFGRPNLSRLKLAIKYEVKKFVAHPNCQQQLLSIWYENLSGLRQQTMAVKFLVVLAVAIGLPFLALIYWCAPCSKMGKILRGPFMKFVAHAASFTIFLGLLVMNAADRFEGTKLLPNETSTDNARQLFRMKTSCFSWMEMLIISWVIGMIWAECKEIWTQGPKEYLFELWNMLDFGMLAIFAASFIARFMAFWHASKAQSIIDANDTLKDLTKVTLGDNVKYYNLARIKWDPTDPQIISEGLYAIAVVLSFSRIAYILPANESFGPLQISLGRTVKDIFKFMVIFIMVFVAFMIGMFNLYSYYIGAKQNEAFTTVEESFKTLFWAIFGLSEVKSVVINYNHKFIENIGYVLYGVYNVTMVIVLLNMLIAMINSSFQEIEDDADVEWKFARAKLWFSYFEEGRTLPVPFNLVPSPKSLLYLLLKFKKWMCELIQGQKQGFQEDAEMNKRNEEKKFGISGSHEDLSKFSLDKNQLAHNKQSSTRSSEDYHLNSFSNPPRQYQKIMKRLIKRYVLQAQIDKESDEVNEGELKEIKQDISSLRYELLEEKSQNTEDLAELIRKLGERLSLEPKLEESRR
TRPC6 act: mouse TRPC6 channel activators, primary screen, cell-based, HEK293, membrane potential dye. HEK293-TRPC6 membrane potential dye fluorescence; hits give high values. B-score at 10 µM. 310,000 tested, 0.13% active;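 active means B-score of the integrated fluorescence ratio above library mean plus 3 SD, and starting fluorescence ratio within library mean plus 5 SD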;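 further: higher score means more depolarization so channel activation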
TRPC4 PAM: positive allosteric modulators of TRPC4, primary screen, cell-based, mouse TRPC4beta, HEK293 mu-opioid, Fluo-4 calcium. 310,000 tested, 0.42% active. AID 2227, 2009. DAMGO EC20, Fluo-4 Ca2+ flux; hits give high values. Short transient receptor potential channel 4 (Mus musculus), Q9QUQ5. B-score at 10 µM;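 active means B-score of calcium response area above 5 SD of library B-scores, with initial fluorescence ratio within 5 SD of library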;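 further: B-score of integrated fluorescence ratio over time as area under calcium response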
TRPC4 agonist: activators of mouse TRPC4 channel, primary screen, Fluo4 calcium, HEK293 TRPC4beta/mu-opioid cells; Short transient receptor potential channel 4 (Mus musculus), Q9QUQ5; Fluo4 calcium fluorescence; hits give high values; B-score at 10 µM; 310,000 tested, 0.49% active; AID 2237, 2010;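 active means B-score above 5 SD of library B-scores, and initial fluorescence ratio not above library mean plus 5 SD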;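 further: positive B-score marks a calcium rise read as TRPC4 activation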
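Assay system: HEK293 stable line with TRPC4beta plus mu-opioid receptor. Times: dye 45 min RT, read 110 s. Measured by: kinetic Fluo4 calcium fluorescence. Measure: B score of integrated ratio. Controls: assay buffer as low control, maximal DAMGO as high control.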
Numbers without * were called inactive. An excerpt weighted towards active compounds, which were near 2.3% of everything screened.

What do the screens show for `Fc1ccccc1COc1ccc2ccccc2c1CNc1nn[nH]n1`?
TRPC4 inh: inactive; TRPC6 inhibitor: inactive; TRPC6 act: inactive; TRPC4 PAM: inactive; TRPC4 agonist: inactive

What do the screens show for `N#Cc1c(NCCCO)nc(-c2ccccc2)c2c1CCCC2`?
TRPC4 inh: inactive; TRPC6 inhibitor: inactive; TRPC6 act: inactive; TRPC4 PAM: inactive; TRPC4 agonist: 49*

What do the screens show for `Fc1ccc(-c2cn(-c3ccccc3)c3[n+]2CCS3)cc1`?
TRPC4 inh: inactive; TRPC6 inhibitor: inactive; TRPC6 act: inactive; TRPC4 PAM: inactive; TRPC4 agonist: inactive

Results for COc1ccc(-c2nc(CS(=O)(=O)CC(=O)NCc3ccc(F)cc3)c(C)o2)cc1 ?
TRPC4 inh: inactive; TRPC6 inhibitor: inactive; TRPC6 act: inactive; TRPC4 PAM: inactive; TRPC4 agonist: inactive

How did CCCCc1c(O)nc(SCC(=O)Nc2cccc3ccccc23)n(-c2ccccc2OC)c1=O do in these assays?
TRPC4 inh: -5*; TRPC6 inhibitor: inactive; TRPC6 act: inactive; TRPC4 PAM: inactive; TRPC4 agonist: inactive

What do the screens show for `CC1CCCN(S(=O)(=O)c2ccc(NC(=O)C3CCN(C(=O)c4ccco4)CC3)cc2)C1` (centres undefined)?
TRPC4 inh: inactive; TRPC6 inhibitor: inactive; TRPC6 act: inactive; TRPC4 PAM: inactive; TRPC4 agonist: 60*

How did CCOC(=O)C(CCCCOc1cccc(CC)c1)C(=O)OCC do in these assays?
TRPC4 inh: inactive; TRPC6 inhibitor: inactive; TRPC6 act: inactive; TRPC4 PAM: inactive; TRPC4 agonist: inactive

How did COc1ccc(CN=Cc2[nH]c3ccc(Br)c(Cl)c3c2O)cc1 do in these assays?
TRPC4 inh: inactive; TRPC6 inhibitor: inactive; TRPC6 act: 16*; TRPC4 PAM: inactive; TRPC4 agonist: inactive

How did COc1ccccc1C(=O)NNC(=S)NC(=O)c1cc(OC)c(OC)c(OC)c1 do in these assays?
TRPC4 inh: inactive; TRPC6 inhibitor: inactive; TRPC6 act: inactive; TRPC4 PAM: inactive; TRPC4 agonist: 62*

Results for Cc1cccn2c(=O)c3cc(C(=O)NC4CCS(=O)(=O)C4)n(Cc4ccccc4)c3nc12 (centres undefined) ?
TRPC4 inh: inactive; TRPC6 inhibitor: inactive; TRPC6 act: inactive; TRPC4 PAM: inactive; TRPC4 agonist: inactive

How did CNC(=O)COc1ccc2oc3c(c2c1)CCCC3 do in these assays?
TRPC4 inh: -6*; TRPC6 inhibitor: inactive; TRPC6 act: inactive; TRPC4 PAM: inactive; TRPC4 agonist: inactive

Results for CC(=O)Nc1ccc(/C=N/Nc2nc3ccccc3[nH]2)cc1 ?
TRPC4 inh: inactive; TRPC6 inhibitor: inactive; TRPC6 act: inactive; TRPC4 PAM: inactive; TRPC4 agonist: inactive

What do the screens show for `CSc1cccc(N2CC(C(=O)Nc3ccccc3N3CCCC3)CC2=O)c1` (centres undefined)?
TRPC4 inh: inactive; TRPC6 inhibitor: inactive; TRPC6 act: inactive; TRPC4 PAM: inactive; TRPC4 agonist: inactive

Results for COc1cccc(OCc2cc(C(=O)N3CCN(C)C(c4ccccc4)C3)no2)c1 (centres undefined) ?
TRPC4 inh: inactive; TRPC6 inhibitor: inactive; TRPC6 act: inactive; TRPC4 PAM: 15*; TRPC4 agonist: inactive

What do the screens show for `CCOc1cc(C(=O)N=c2sccn2C)cc(Br)c1OC`?
TRPC4 inh: inactive; TRPC6 inhibitor: inactive; TRPC6 act: inactive; TRPC4 PAM: inactive; TRPC4 agonist: inactive

Results for Fc1ccc(-n2cc(CNCCc3cccnc3)c(-c3ccccc3Cl)n2)cc1 ?
TRPC4 inh: inactive; TRPC6 inhibitor: inactive; TRPC6 act: inactive; TRPC4 PAM: inactive; TRPC4 agonist: 124*

Results for Cc1ccc(S(=O)(=O)N(C)CC(=O)Nc2cc(C)ccn2)cc1 ?
TRPC4 inh: inactive; TRPC6 inhibitor: inactive; TRPC6 act: inactive; TRPC4 PAM: inactive; TRPC4 agonist: inactive

What do the screens show for `C/C(=N\O)C(=O)OC1CC(C)CCC1C(C)C` (centres undefined)?
TRPC4 inh: inactive; TRPC6 inhibitor: inactive; TRPC6 act: inactive; TRPC4 PAM: 13*; TRPC4 agonist: inactive

What do the screens show for `CN(C)CCCN(C(=O)CCOc1ccccc1)c1nc2c(F)cccc2s1`?
TRPC4 inh: inactive; TRPC6 inhibitor: -5.1*; TRPC6 act: inactive; TRPC4 PAM: inactive; TRPC4 agonist: inactive

How did O=C(Nc1cccc(F)c1)/C(=C\c1ccco1)NC(=O)c1ccco1 do in these assays?
TRPC4 inh: inactive; TRPC6 inhibitor: inactive; TRPC6 act: inactive; TRPC4 PAM: inactive; TRPC4 agonist: inactive

How did CC(C)(C)C(=O)CN1C2=NCCCN2c2ccccc21 do in these assays?
TRPC4 inh: inactive; TRPC6 inhibitor: inactive; TRPC6 act: inactive; TRPC4 PAM: inactive; TRPC4 agonist: inactive

How did CC1CC(C)CN(CCCNS(=O)(=O)c2ccc3c(c2)CCN3C(=O)C2CC2)C1 (centres undefined) do in these assays?
TRPC4 inh: inactive; TRPC6 inhibitor: inactive; TRPC6 act: inactive; TRPC4 PAM: inactive; TRPC4 agonist: 66*

How did Cc1oc(-c2ccc(Cl)cc2)nc1CN1CCC(C(=O)NCc2cccs2)CC1 do in these assays?
TRPC4 inh: -6*; TRPC6 inhibitor: inactive; TRPC6 act: inactive; TRPC4 PAM: inactive; TRPC4 agonist: inactive

Results for COc1cc(CNCCc2ccc(F)cc2)ccc1OCc1ccc(Cl)nc1 ?
TRPC4 inh: -6*; TRPC6 inhibitor: inactive; TRPC6 act: inactive; TRPC4 PAM: inactive; TRPC4 agonist: inactive

What do the screens show for `O=C1CCN(Cc2ccccc2)CCN1[C@H](COc1ccccc1)Cc1ccccc1`?
TRPC6 inhibitor: inactive; TRPC6 act: inactive; TRPC4 PAM: inactive; TRPC4 agonist: 65*

Results for CCN(CC)CCNC(=O)c1cc2cc3ccc(OC)cc3nc2o1 ?
TRPC4 inh: inactive; TRPC6 inhibitor: inactive; TRPC6 act: inactive; TRPC4 PAM: inactive; TRPC4 agonist: inactive

Results for CCOC(=O)C1=C(C)NC(C)=C(C(=O)OCC)C1c1cccs1 ?
TRPC4 inh: inactive; TRPC6 inhibitor: inactive; TRPC6 act: inactive; TRPC4 PAM: inactive; TRPC4 agonist: inactive

How did CC(C)c1nc(SCC(=O)Nc2cccc(C(F)(F)F)c2)c2c(=O)n(C)c(=O)n(C)c2n1 do in these assays?
TRPC4 inh: inactive; TRPC6 inhibitor: inactive; TRPC6 act: inactive; TRPC4 PAM: 12*; TRPC4 agonist: inactive

How did CC1CC(C)CN(CCCNC(=O)Cn2cccc2C(=O)c2ccccc2)C1 (centres undefined) do in these assays?
TRPC4 inh: inactive; TRPC6 inhibitor: inactive; TRPC6 act: inactive; TRPC4 PAM: inactive; TRPC4 agonist: 105*

How did CCN1CCN(C(=O)C2c3cc(OC)c(OC)cc3C(=O)N(C)C2c2ccc(SC)cc2)CC1 (centres undefined) do in these assays?
TRPC4 inh: inactive; TRPC6 inhibitor: inactive; TRPC6 act: inactive; TRPC4 PAM: inactive; TRPC4 agonist: 67*
